Laboratory results as given in ChEMBL document CHEMBL1671820, “Incorporation of basic side chains into cryptolepine scaffold: structure-antimalarial activity relationships and mechanistic studies” (J Med Chem, 2011).
Activity calls are given as the source filed them. The rule behind the calls is not given here.

Legend:
[1] = Inhibition of Plasmodium falciparum falcipain 2
Nucleic Acid [2] = test: Binding affinity to s(GATCCTAGGATC)2-DNA by fluorescence spectroscopy; format: nucleic-acid assay
How it was run: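 Buffer 0.01 M phosphate pH 7.4, 0.1 M NaCl, 25.0 C, 1 cm quartz cuvettes. Fluorescence: excitation 339 nm, emission 450–500 nm. Dilution-corrected intensity change fitted to single-site binding for Kd; Kass taken as 1/Kd.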

[3] = Selectivity index, ratio of IC50 for african green monkey Vero cells to IC50 for chloroquine-resistant ring stage Plasmodium falciparum W2; format: toxicity, cell-based; settings: read-out: Ratio IC50
How it was run: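 Vero IC50 divided by W2 IC50. Vero: 15000 cells/well adhered overnight, then log dilutions from 30 mg/mL DMSO stock for 48 h. MTT 0.5 mg/mL final for 2 h at 37 C, formazan dissolved in 95% ethanol, A570 read against DMSO vehicle as 100% viability. W2: 48 h YOYO-1 flow-cytometric growth assay in human erythrocytes.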

Heme = test: Binding affinity to heme by UV-visible titration
How it was run: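 Hematin monomer (FPIX-OH, 10 μM) in pH 5.5 HEPES-buffered 40% DMSO v/v at 25 C, titrated with ligand from 100 μM solution until above hematin concentration. Stirred 1 min per addition; spectra 230–500 nm, Soret change at 402 nm. Absorbance dilution-corrected, nonlinear fit for Kd; Kass calculated from Kd.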

Plasmodium falciparum [4] = test: Antiplasmodial activity against chloroquine-sensitive, mefloquine-resistant ring stage Plasmodium falciparum D6 infected in human red blood cells after 48 hrs; format: functional, organism-based; settings: D6, 48 h
Plasmodium falciparum [5] = test: Resistance index, ratio of IC50 for chloroquine-resistant ring stage Plasmodium falciparum W2 to IC50 for chloroquine-sensitive ring stage Plasmodium falciparum 3D7; format: functional
How it was run: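 W2 IC50 divided by 3D7 IC50. Both were measured by 48 h YOYO-1 flow-cytometric growth assay on sorbitol-synchronised 1% ring-stage cultures in human erythrocytes at 37 C under 3% O2.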

Vero = test: Cytotoxicity against african green monkey Vero cells after 48 hrs by MTT assay; format: cell-based; settings: Chlorocebus sabaeus
How it was run: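 Vero monkey kidney cells in DMEM with 10% FBS at 37 C, 7% CO2; seeded 15000 cells/well and adhered overnight. Log dilutions from 30 mg/mL DMSO stock, 48 h exposure. MTT at 0.5 mg/mL final for 2 h; formazan dissolved in 95% ethanol, read at 570 nm. Viability relative to DMSO-medium wells; IC50 from concentration–viability curve; doxorubicin as standard.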

Plasmodium falciparum [6] = test: Antiplasmodial activity against chloroquine-sensitive ring stage Plasmodium falciparum 3D7 infected in human red blood cells after 48 hrs; format: functional, organism-based; settings: 3D7, 48 h
Plasmodium falciparum [7] = test: Antiplasmodial activity against chloroquine and pyrimethamine-resistant ring stage Plasmodium falciparum V1/S infected in human red blood cells after 48 hrs; format: functional, organism-based
Plasmodium falciparum [8] = test: Antiplasmodial activity against chloroquine-resistant ring stage Plasmodium falciparum W2 infected in human red blood cells after 48 hrs; format: functional, organism-based; settings: W2, 48 h
[9] = Inhibition of Plasmodium falciparum falcipain 3
[10] = Drug uptake in Plasmodium falciparum infected in human erythrocyte food vacuoles at 5 uM after 3 hrs by fluorescence microscopy; format: ADME, cell-based
How it was run: (§1)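 Human erythrocyte P. falciparum culture at 1.9% parasitemia, given 5 μM compound or DMSO solvent control for 3 h at room temperature in the dark. Washed gently with PBS, placed on poly-Lys-coated coverslips and imaged directly by phase contrast and fluorescence microscopy, 100× oil objective.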

[11] = Inhibition of hematin assessed as quenching fluorescence intensity at 1:1 drug-hematin ratio by UV-visible titration; format: functional; settings: dose or concentration not given here
Plasmodium berghei = test: Antiplasmodial activity against GFP-expressing liver stage Plasmodium berghei sporozoites infected in human Huh-7 cells at 5 uM by fluorescence activated cell sorting based method; format: functional, organism-based
How it was run: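 Huh7 human hepatoma cells infected with GFP-expressing P. berghei sporozoites, compound at 5 μM. Read-out by FACS: invasion as % GFP-positive cells 2 h after sporozoite addition; development as GFP fluorescence intensity of positive cells at 48 h. Cells trypsinized for 5 min at 37 C, then resuspended in 2% FCS/PBS before analysis.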

Nucleic Acid [12] = test: Binding affinity to DNA assessed as quenching fluorescence intensity by UV-visible spectrophotometry; format: nucleic-acid assay
[13] = Drug uptake in Plasmodium falciparum infected in human erythrocyte nucleus at 5 uM after 3 hrs by fluorescence microscopy; format: ADME, cell-based; how it was run: as §1
Nucleic Acid [14] = test: Binding affinity to s(GATCCTAGGATC)2-DNA by UV-visible spectrophotometry; format: nucleic-acid assay

| SMILES | IC50 [1] [nM] | Ka (Nucleic Acid [2]) [×10⁶ /M] | selectivity ratio [3] | Ka (Heme) [×10⁶ /M] | IC50 (Plasmodium falciparum [4]) [nM] | Ratio IC50 (Plasmodium falciparum [5]) | IC50 (Vero) [nM] | IC50 (Plasmodium falciparum [6]) [nM] | IC50 (Plasmodium falciparum [7]) [nM] | IC50 (Plasmodium falciparum [8]) [nM] | IC50 [9] [nM] | Drug uptake [10] | inhibition [11] [%] | Activity (Plasmodium berghei) | Activity (Nucleic Acid [12]) [%] | Drug uptake [13] | Ka (Nucleic Acid [14]) [×10⁶ /M] |
| --- | --- | --- | --- | --- | --- | --- | --- | --- | --- | --- | --- | --- | --- | --- | --- | --- | --- |
| CCN(CC)CCCNc1c2ccc(Cl)cc2[n+](C)c2c1[nH]c1ccccc12.[Cl-] | 11000 | 17 | 60 | 0.11 | 70 | 0.5 | 13000 | 34 | 40 | 21 |  |  |  |  |  |  |  |
| CCN(CC)CCCCNc1c2ccccc2[n+](C)c2c1[nH]c1ccccc12.[Cl-] |  | 9 | 358 | 0.15 | 71 | 0.4 | 10000 | 22.3 | 66 | 29 |  |  |  |  |  |  |  |
| CN(C)CCCNc1c2ccccc2[n+](C)c2c1[nH]c1ccccc12.[Cl-] | 34000 | 3 | 109 | 0.066 | 46 | 0.4 |  | 24 | 51 | 20 | > 50000 |  |  |  |  |  |  |
| C[n+]1c2ccccc2c(NC2CCN(Cc3ccccc3O)CC2)c2[nH]c3ccccc3c21.[Cl-] | 14800 | 0.6 | 10 | 0.108 | 185 | 0.7 |  | 536 | 418 | 276 | 43000 |  |  |  |  |  |  |
| C[n+]1c2ccccc2c(NCCCN2CCCCC2)c2[nH]c3ccccc3c21.[Cl-] |  | 5.3 | 56 | 0.161 | 34 | 1.3 | 20000 | 23 | 28 |  |  |  |  |  |  |  |  |
| CC(CN(C)C)Nc1c2ccccc2[n+](C)c2c1[nH]c1ccccc12.[Cl-] (centres undefined) | 8300 | 1.9 | 23 | 0.148 | 78 | 0.9 |  | 202 | 165 | 142 | 14000 |  |  |  |  |  |  |
| CCN(CC)c1c2ccccc2[n+](C)c2c1[nH]c1ccccc12.[Cl-] | 18000 | 0.47 | 2 | 0.19 | 1290 | 0.7 |  | 2200 | 1770 | 1250 | 46300 |  |  |  |  |  |  |
| C[n+]1c2ccccc2c(NCCCCN)c2[nH]c3ccccc3c21.[Cl-] |  | 1.4 | 1310 | 0.147 | 245 | 0.2 | > 85000 | 190 | 422 | 65 |  |  |  |  |  |  |  |
| C[n+]1c2ccccc2c(NCCN)c2[nH]c3ccccc3c21.[Cl-] | 6300 | 0.85 | 678 | 0.127 | 107 | 0.6 | 60000 | 115 | 156 | 89 | > 25000 |  |  |  |  |  |  |
| C[n+]1c2ccccc2c(NCCCN)c2[nH]c3ccccc3c21.[Cl-] | 11000 | 0.25 | 371 | 0.18 | 71 | 0.2 | 10000 | 54 | 133 | 26 | 14000 |  |  |  |  |  |  |
| C[n+]1c2ccccc2c(NC2CCNCC2)c2[nH]c3ccccc3c21.[Cl-] | 6390 | 0.74 | 1410 | 0.154 | 59 | 0.7 | 62000 | 23 | 60 |  | 7900 | Active | 60 | inactive | 20 | Active |  |
| CCN(CC)CCCC(C)Nc1c2ccccc2[n+](C)c2c1[nH]c1ccccc12.[Cl-] (centres undefined) | 11600 | 4.3 | 103 | 0.062 | 161 | 0.4 |  | 145 | 274 | 122 | 7000 |  |  |  |  |  |  |
| CC(C)CN1CCC(Nc2c3ccccc3[n+](C)c3c2[nH]c2ccccc23)CC1.[Cl-] | 10500 | 0.74 | 70 | 0.227 | 86 | 0.9 |  | 70 | 76 | 70 | 16000 |  |  |  |  |  |  |
| CN(C)CC(C)(C)CNc1c2ccccc2[n+](C)c2c1[nH]c1ccccc12.[Cl-] | 33500 | 2.6 | 18 | 0.069 | 250 | 1.3 |  | 146 | 144 |  | 26000 |  |  |  |  |  |  |
| C[n+]1c2cc(Cl)ccc2c(NC2CCNCC2)c2[nH]c3cc(Cl)ccc3c21.[Cl-] | 4800 | 1.6 | 16 | 0.12 | 30 | 1.4 |  | 31 | 35 | 48 |  |  |  |  |  |  |  |
| C[n+]1c2ccccc2cc2[n-]c3ccccc3c21.Cl [CRYPTOLEPINE HYDROCHLORIDE] | 38000 |  | 1.4 | 0.045 | 222 | 2.9 | 1050 | 424 | 259 |  | > 50000 | Active |  | inactive |  | Active | 0.25 |
